Measurements published in ChEMBL document CHEMBL1156756, “4-Oxo-beta-lactams (azetidine-2,4-diones) are potent and selective inhibitors of human leukocyte elastase” (J Med Chem, 2010).
Activity calls are given as the source filed them. The rule behind the calls is not given here.

What was measured:
[1] = biological target: T1, Myeloblastin (Homo sapiens) (UniProt P24158); test: Inhibition of human proteinase 3
T1 sequence (whole entry): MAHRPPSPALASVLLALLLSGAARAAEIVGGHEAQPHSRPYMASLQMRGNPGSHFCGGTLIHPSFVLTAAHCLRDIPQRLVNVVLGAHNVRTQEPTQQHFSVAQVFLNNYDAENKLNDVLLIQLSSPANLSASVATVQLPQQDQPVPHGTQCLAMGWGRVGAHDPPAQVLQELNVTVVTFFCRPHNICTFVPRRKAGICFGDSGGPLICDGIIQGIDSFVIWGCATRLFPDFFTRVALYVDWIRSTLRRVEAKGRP
Method in brief: (§1)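 Proteinase 3 stock (325 nM in 0.05 M acetate pH 6, 150 mM NaCl) mixed at 25 °C with inhibitor in DMSO and MeOSuc-Ala-Ala-Pro-Val-p-nitroanilide (stock 50 mM in DMSO) in 0.1 M HEPES pH 7.2. A410 followed for 20 000 s. Progress curves fitted to slow-binding equations. Uninhibited controls ran linearly.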

[2] = biological target: T2, Papain (Carica papaya) (UniProt P00784); test: Inhibition of papaya papain at 60 uM
T2 sequence (whole entry): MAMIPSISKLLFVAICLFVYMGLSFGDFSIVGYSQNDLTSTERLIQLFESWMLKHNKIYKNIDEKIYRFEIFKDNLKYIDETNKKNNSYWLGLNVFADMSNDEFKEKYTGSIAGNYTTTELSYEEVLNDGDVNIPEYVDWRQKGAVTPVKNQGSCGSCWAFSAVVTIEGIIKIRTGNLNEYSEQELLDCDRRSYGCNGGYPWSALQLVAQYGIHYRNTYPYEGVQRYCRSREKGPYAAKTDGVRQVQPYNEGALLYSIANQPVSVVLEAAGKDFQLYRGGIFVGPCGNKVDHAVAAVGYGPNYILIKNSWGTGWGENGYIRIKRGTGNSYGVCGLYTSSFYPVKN
Method in brief: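 Incubation method. Activated papain was held with inhibitor at 25 °C in 50 mM potassium phosphate pH 7.0 with 2.5 mM EDTA. At intervals, aliquots were assayed with BAPA substrate (stock 10 mM in DMSO) in the same buffer, reading A410 for 4 min. Inhibitor-free controls were run in parallel.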

[3] = biological target: T3, Cathepsin G (Homo sapiens) (UniProt P08311); test: Inhibition of human cathepsin G
T3 sequence (whole entry): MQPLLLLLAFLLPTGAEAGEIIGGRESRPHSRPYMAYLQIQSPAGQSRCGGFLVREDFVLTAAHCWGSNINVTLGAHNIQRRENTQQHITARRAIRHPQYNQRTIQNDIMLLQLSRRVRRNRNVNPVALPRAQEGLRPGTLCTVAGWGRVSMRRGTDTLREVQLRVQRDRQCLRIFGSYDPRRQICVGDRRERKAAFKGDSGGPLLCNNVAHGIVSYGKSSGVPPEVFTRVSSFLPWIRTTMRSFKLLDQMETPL
Method in brief: (§2)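 Cathepsin G stock (680 nM in 0.05 M acetate, pH 5.5) mixed at 25 °C with inhibitor in DMSO and Suc-Ala-Ala-Pro-Phe-p-nitroanilide (stock 42.5 mM in DMSO) in 0.1 M HEPES pH 7.5. A410 recorded continuously for 20 min. Progress curves fitted with slow-binding kinetics. Uninhibited controls ran linearly. Highest concentration tested 60 μM.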

[4] = biological target: T1, Myeloblastin (Homo sapiens); test: Inhibition of human proteinase 3 at 10 uM; method in brief: as §1
[5] = Stability in human plasma assessed as half life at pH 7.4
[6] = biological target: T3, Cathepsin G (Homo sapiens); test: Inhibition of human cathepsin G at 60 uM; method in brief: as §2
[7] = Chemical stability in phosphate buffer assessed as half life at pH 7.4; assay type: physicochemical
[8] = biological target: T1, Myeloblastin (Homo sapiens); test: Inhibition of human proteinase 3 at 60 uM; method in brief: as §1

Row | SMILES | Activity ([1]; TDE = time-dependent effect) | Activity [2] | further results
1 | CCC1(CC)C(=O)N(c2ccc(C)cc2)C1=O | tde |  | 
2 | CCC1(CC)C(=O)N(c2ccccc2CSc2nnc(-c3ccccc3)o2)C1=O | tde |  | 
3 | CCC1(CC)C(=O)N(c2ccc(C#N)cc2)C1=O |  | inactive | Activity [3]: 36.5 M⁻¹ s⁻¹; inhibition [4]: 16%
4 | CCC1(CC)C(=O)N(c2ccccc2C)C1=O | tde |  | 
5 | CC1(C)C(=O)N(c2ccc(Cl)cc2)C1=O | tde |  | 
6 | CCC1(CC(C)C)C(=O)N(c2ccccc2)C1=O | tde |  | 
7 | CCC1(CC)C(=O)N(c2ccc(OC)cc2)C1=O | tde |  | 
8 | CCC1(Cc2ccccc2)C(=O)N(c2ccccc2)C1=O |  | inactive | Activity [6]: inactive; Activity [1]: 20.2 M⁻¹ s⁻¹
9 | CCC1(CC)C(=O)N(c2cccnc2)C1=O | tde |  | 
10 | CCC1(CC)C(=O)N(Cc2ccccc2)C1=O | tde |  | 
11 | CCC1(CC)C(=O)N(c2ccc(Cl)cc2)C1=O | tde |  | 
12 | CC1(Cc2ccccc2)C(=O)N(c2ccccc2)C1=O |  | inactive | Activity [6]: inactive; inhibition [8]: 22%
13 | CC1(C)C(=O)N(c2ccccc2)C1=O | tde |  | 
14 | CCC1(CC)C(=O)N(c2ccc(CSc3nc4cc(C(=O)O)ccc4o3)cc2)C1=O |  | inactive | Activity [6]: inactive; Activity [1]: 689 M⁻¹ s⁻¹
15 | CCOC(=O)CN1C(=O)C(CC)(CC)C1=O | tde |  | 
16 | CC1(C)C(=O)N(Cc2ccccc2)C1=O | tde |  | 
17 | CCCCC1(CC)C(=O)N(c2ccccc2)C1=O |  | inactive | Activity [3]: 47.3 M⁻¹ s⁻¹

Further lines, with some results ahead:

Row | Activity ([1]; TDE = time-dependent effect) | Activity [2] | SMILES | further results
18 | tde |  | CCC1(CC)C(=O)N(c2ccccc2)C1=O | 
19 | tde |  | CCC1(CC)C(=O)N(c2ccc(C)nc2)C1=O | 
20 | tde |  | CCC1(CC)C(=O)N(c2ccccc2CSc2nccn2C)C1=O | 
21 |  | inactive | CCC1(CC)C(=O)N(c2ccc(CSc3nc4ccccc4s3)nc2)C1=O | half-life [5]: 0.2 h; Activity [6]: inactive; half-life [7]: 13 h; Activity [1]: 4080 M⁻¹ s⁻¹
22 |  | inactive | CCC1(CC)C(=O)N(c2ccccc2CSc2nc3ccccc3o2)C1=O | Activity [6]: inactive; Activity [1]: 361 M⁻¹ s⁻¹
23 | tde |  | CCC1(CC)C(=O)N(c2ccccc2CSc2nc3ccccc3s2)C1=O | half-life [5]: 1.6 h; half-life [7]: 37 h
24 |  | inactive | CCC1(CC)C(=O)N(c2cccc3ccccc23)C1=O | Activity [3]: 35.6 M⁻¹ s⁻¹
25 |  | inactive | CCC1(CC)C(=O)N(c2ccc(CSc3nc4ccccc4o3)cc2)C1=O | Activity [6]: inactive; Activity [1]: 29.6 M⁻¹ s⁻¹
26 |  | inactive | CCC1(CC)C(=O)N(c2ccc(CSc3ccccc3)cc2)C1=O | Activity [1]: 122 M⁻¹ s⁻¹
27 | tde |  | CCC1(CC)C(=O)N(c2ccc(CSc3nc4ccccc4s3)cc2)C1=O | half-life [5]: 0.4 h; half-life [7]: 10 h
28 | tde |  | CCC1(CC)C(=O)N(c2ccc(CSc3nnc(-c4ccccc4)o3)cc2)C1=O | 
